{"data": "Results from different studies", "EGFR L858R/T790M": "Epidermal growth factor receptor (EGFR, Homo sapiens, UniProt P00533, L858R/T790M)", "EGFR G719C": "Epidermal growth factor receptor (EGFR, Homo sapiens, UniProt P00533, G719C)", "EGFR G719S": "Epidermal growth factor receptor (EGFR, Homo sapiens, UniProt P00533, G719S)", "EGFR T790M": "Epidermal growth factor receptor (EGFR, Homo sapiens, UniProt P00533, T790M)", "EGFR L861Q": "Epidermal growth factor receptor (EGFR, Homo sapiens, UniProt P00533, L861Q)", "EGFR": "Epidermal growth factor receptor (EGFR, Homo sapiens, UniProt P00533)", "EGFR del746-750": "Epidermal growth factor receptor (EGFR, Homo sapiens, UniProt P00533, del746-750)", "EGFR L858R": "Epidermal growth factor receptor (EGFR, Homo sapiens, UniProt P00533, L858R)", "note": "Protocols differ between the studies behind these lines."}
{"SMILES": "CCC(=O)Nc1cc(Nc2nc(N3CCc4sccc4C3)c3cccnc3n2)c(OC)cc1N1CCSCC1", "target": "EGFR L858R/T790M", "test": "enzyme activity, inhibitor, ELISA", "setting": "0.1 µM", "quantity": "inhibition", "result": "28.8%"}
{"SMILES": "Nc1ncnc2occ(-c3ccc(NC(=O)Nc4cc(C(F)(F)F)ccc4F)cc3)c12", "target": "EGFR G719C", "test": "cell-free assay", "setting": "20 µM", "quantity": "remaining signal", "result": "4.2%"}
{"SMILES": "CCC(=O)Nc1cc(Nc2nc(N3CCc4sccc4C3)c3cccnc3n2)c(OC)cc1N1CCN(C(C)=O)CC1", "target": "EGFR L858R/T790M", "test": "enzyme activity, inhibitor, ELISA", "setting": "0.1 µM", "quantity": "inhibition", "result": "10%"}
{"SMILES": "Nc1cnc(N2CCc3cc(S(=O)(=O)Nc4c(F)cc(Cl)cc4F)cc(N4CCCC4=O)c32)nc1", "target": "EGFR G719S", "test": "cell-free assay, competition with immobilised ligand", "setting": "1 µM", "quantity": "remaining binding", "result": "75%"}
{"SMILES": "Cc1ccc(C(=O)Nc2ccc(CN3CCN(C)CC3)c(C(F)(F)F)c2)cc1C#Cc1cnc2cccnn12", "target": "EGFR G719C", "test": "cell-free assay", "setting": "23.5 nM", "quantity": "remaining signal", "result": "88%"}
{"SMILES": "O=C(c1ccc(Nc2ncc(Cl)c(-c3ccc(Cl)s3)n2)cc1)N1CCC(N2CCCC2)CC1", "target": "EGFR T790M", "test": "binding, competition with immobilised ligand", "setting": "1 µM", "quantity": "remaining binding", "result": "63%"}
{"SMILES": "COc1cc2ncnc(Nc3ccc(Oc4ccccc4)cc3C)c2cc1OC", "target": "EGFR L861Q", "test": "enzyme activity, inhibitor", "setting": "1 µM", "quantity": "inhibition", "result": "76%"}
{"SMILES": "Oc1cccc(-c2nc(N3CCOCC3)c3oc4ncccc4c3n2)c1", "target": "EGFR", "test": "cell-free assay", "setting": "0.5 µM", "quantity": "remaining signal", "result": "83.8%"}
{"SMILES": "Cc1ccc(NC(=O)c2ccc(C)c(C(F)(F)F)c2)cc1C#Cc1nn(C2CCC(O)CC2)c2ncnc(N)c12 (stereo not shown)", "target": "EGFR T790M", "test": "cell-free assay", "setting": "10 µM", "quantity": "remaining signal", "result": "4%"}
{"SMILES": "Cc1c(C(=O)O)cc(-c2ccc(C3CCNCC3)cc2)c2ccc(-c3ccc(C(F)(F)F)cc3)cc12", "target": "Epidermal growth factor receptor (EGFR, Homo sapiens, UniProt P00533, del747-750/T751S)", "test": "cell-free assay, competition with immobilised ligand", "setting": "1 µM", "quantity": "remaining binding", "result": "100%"}
{"SMILES": "CC(C)(C)c1nc2c(s1)c1nc(N)ncc1c1ccc(NS(=O)(=O)c3c(F)cccc3F)c(F)c12", "target": "EGFR", "test": "enzyme activity, inhibitor, radiometric", "setting": "1 µM", "quantity": "remaining activity", "result": "104%"}
{"SMILES": "c1nc2c(Nc3ccc4c(c3)OCCO4)nc(Nc3ccc4c(c3)OCCO4)nc2[nH]1", "target": "EGFR", "test": "enzyme activity, inhibitor", "setting": "10 µM", "quantity": "activity vs control", "result": "3.5%"}
{"SMILES": "Cc1cnc(NC2CCOCC2)nc1-n1cnc(C(=O)NC(CN)c2cc(F)cc(Cl)c2)c1 (stereo not shown)", "target": "EGFR L858R/T790M", "test": "enzyme activity, inhibitor, radiometric", "setting": "1 µM", "quantity": "remaining activity", "result": "109%"}
{"SMILES": "COc1cc(N(C)CCN(C)C)c(NC(=O)/C=C/C(C)C)cc1Nc1nc(Nc2cnn(C)c2)c2sccc2n1", "target": "EGFR L858R/T790M", "test": "enzyme activity, inhibitor, ELISA", "setting": "0.1 µM", "quantity": "inhibition", "result": "34.6%"}
{"SMILES": "COc1cc2ncnc(Nc3ccc(Oc4ccccc4)c(C)c3C)c2cc1OC", "target": "EGFR L858R/T790M", "test": "enzyme activity, inhibitor", "setting": "1 µM", "quantity": "inhibition", "result": "17%"}
{"SMILES": "Cc1cc(NC(=O)c2cccc3cc(-c4cccc5[nH]nc(N)c45)ccc23)ccc1F", "target": "EGFR L861Q", "test": "enzyme activity, inhibitor", "setting": "0.1 µM", "quantity": "activity vs control", "result": "95%"}
{"SMILES": "C[C@H]1CCN(c2nccc(-c3cnn4ncccc34)n2)C1", "target": "EGFR G719C", "test": "binding", "setting": "1 µM", "quantity": "remaining binding", "result": "85%"}
{"SMILES": "CC(C)[C@@H]1NC(=O)[C@H](CCCNC(=N)N)NC(=O)[C@H](Cc2ccc(O)cc2)NC(=O)[C@H](C(C)C)NC(=O)[C@H](C(C)C)NC(=O)[C@H](CCCNC(=N)N)NC(=O)[C@H](CC(=O)O)NC(=O)[C@H](CC(=O)O)NC(=O)CCNC(=O)[C@H](Cc2ccc(O)cc2)NC(=O)[C@H](Cc2ccc(O)cc2)NC(=O)[C@H](Cc2ccccc2)NC(=O)[C@@H](Cc2ccc(O)cc2)NC(=O)CSC[C@@H](C(=O)NCC(N)=O)NC(=O)CCNC1=O", "target": "EGFR", "test": "binding, SPR", "quantity": "kon", "result": "258000 M⁻¹ s⁻¹"}
{"SMILES": "c1cnn2ncc(-c3ccnc(N4CCC45COC5)n3)c2c1", "target": "EGFR del746-750", "test": "binding", "setting": "1 µM", "quantity": "remaining binding", "result": "89%"}
{"SMILES": "Cn1nc(C(=O)NCc2ccc(C(=O)O)cc2)cc1-c1ccc2[nH]ccc2c1", "target": "EGFR", "test": "cell-free assay, competition with immobilised ligand", "setting": "0.1 µM", "quantity": "remaining binding", "result": "100%"}
{"SMILES": "CC(C)[C@@H]1NC(=O)[C@H](CCCNC(=N)N)NC(=O)[C@H](Cc2ccc(O)cc2)NC(=O)[C@H](C(C)C)NC(=O)[C@H](C(C)C)NC(=O)[C@H](CCCNC(=N)N)NC(=O)[C@H](CC(=O)O)NC(=O)[C@H](CC(=O)O)NC(=O)CCNC(=O)[C@H](Cc2ccc(O)cc2)NC(=O)[C@H](Cc2ccc(O)cc2)NC(=O)[C@H](Cc2ccccc2)NC(=O)[C@@H](Cc2ccc(O)cc2)NC(=O)CSC[C@@H](C(=O)NCC(N)=O)NC(=O)[C@H](C)NC1=O", "target": "EGFR", "test": "binding, SPR", "quantity": "kon", "result": "192000 M⁻¹ s⁻¹"}
{"SMILES": "COc1cc(Nc2c(C#N)cnc3cc(OCCCN4CCN(C)CC4)c(OC)cc23)c(Cl)cc1Cl", "target": "EGFR", "test": "cell-free assay", "setting": "0.5 µM", "quantity": "remaining signal", "result": "3.84%"}
{"SMILES": "O=C(O)[C@@H]1[C@@H](Cn2nnc3ccccc3c2=O)CC[C@H]1C(=O)c1ccc(OCCC2CCOCC2)cc1", "target": "EGFR T790M", "test": "cell-free assay, competition with immobilised ligand", "setting": "1 µM", "quantity": "remaining binding", "result": "94%"}
{"SMILES": "Cc1cnn2ncc(-c3ccnc(N(C)C)n3)c2c1", "target": "EGFR L861Q", "test": "binding", "setting": "1 µM", "quantity": "remaining binding", "result": "70%"}
{"SMILES": "CCC(=O)N[C@@H]1CC[C@H](C(=O)N(C)c2ccc(-c3nc4ccccc4o3)cc2)C1", "target": "EGFR G719S", "test": "cell-free assay, competition with immobilised ligand", "setting": "1 µM", "quantity": "remaining binding", "result": "96%"}
{"SMILES": "COc1cc(-c2cc(-c3ccc(N4CCNCC4)cc3)cnc2N)cc(OC)c1OC", "target": "EGFR L858R", "test": "enzyme activity, inhibitor", "setting": "0.1 µM", "quantity": "inhibition", "result": "26%"}
{"SMILES": "N[C@@H]1CCN(c2nccc(-c3cnn4ncccc34)n2)C1", "target": "EGFR L861Q", "test": "binding", "setting": "1 µM", "quantity": "remaining binding", "result": "92%"}
{"SMILES": "Cc1ccc(Nc2nccc(N(C)c3ccc4c(C)n(C)nc4c3)n2)cc1S(N)(=O)=O", "target": "EGFR", "test": "cell-free assay", "setting": "0.5 µM", "quantity": "remaining signal", "result": "91%"}
{"SMILES": "CN(C)c1nccc(-c2cnn3ncccc23)n1", "target": "EGFR G719S", "test": "binding", "setting": "1 µM", "quantity": "remaining binding", "result": "100%"}
{"SMILES": "COc1ccc(COc2ccc(Cc3cnc(N)nc3N)cc2OC)cc1", "target": "EGFR", "test": "cell-free assay", "setting": "0.5 µM", "quantity": "remaining signal", "result": "96.9%"}
{"SMILES": "CSc1cccnc1N1CCN(Cc2nc3ccccc3[nH]2)CC1", "target": "EGFR L858R", "test": "cell-free assay, competition with immobilised ligand", "setting": "1 µM", "quantity": "remaining binding", "result": "100%"}
{"SMILES": "Cc1sc(C(=O)NC2COC2)cc1-n1cc(NC(=O)Nc2c(F)cccc2Cl)cn1", "target": "EGFR", "test": "enzyme activity, inhibitor", "setting": "10 µM", "quantity": "remaining activity", "result": "98.5%"}
{"SMILES": "CC/C(=N\\NC(=O)NCc1cccc(O)c1)c1ccc(O)c(C)c1O", "target": "EGFR", "test": "enzyme activity, inhibitor", "setting": "0.1 µM", "quantity": "inhibition", "result": "4.5%"}
{"SMILES": "O=c1nc(-c2ccccn2)sc2ccccc12", "target": "EGFR G719C", "test": "cell-free assay, competition with immobilised ligand", "setting": "1 µM", "quantity": "remaining binding", "result": "77%"}
{"SMILES": "CCC(=O)Nc1cc(Nc2nc(N3CCc4sccc4C3)c3cccnc3n2)c(OC)cc1N(C)C", "target": "EGFR L858R/T790M", "test": "enzyme activity, inhibitor, ELISA", "setting": "0.1 µM", "quantity": "inhibition", "result": "6%"}
{"SMILES": "CCCCN(CCCC)C(=O)CN1C[C@@H](c2cc(OC)c3c(c2)OCO3)[C@H](C(=O)O)[C@H]1CC(C)(C)CCC", "target": "Epidermal growth factor receptor (EGFR, Homo sapiens, UniProt P00533, del747-752/P753S)", "test": "cell-free assay, competition with immobilised ligand", "setting": "1 µM", "quantity": "remaining binding", "result": "75.9%"}
{"SMILES": "CN(c1nccc(-c2cnn3ncccc23)n1)C1CC1", "target": "EGFR del746-750", "test": "binding", "setting": "1 µM", "quantity": "remaining binding", "result": "100%"}
